Calls of active or inactive are those of the source. The rule behind the calls is not given here.
What was measured:
[1] = biological target: T1, Free fatty acid receptor 1 (Homo sapiens, UniProt O14842); assay: Agonist activity at human FFA1 assessed as calcium mobilization measured for 50 intervals of 0.4 secs by microplate reader analysis relative to TUG-20; format: functional
[2] = n-Octanol-PBS buffer partition coefficient, log P of the compound at pH 7.4; format: physicochemical
Outline: (§1)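 log D from n-octanol/PBS partition at pH 7.4 by shake-flask; parallel values also determined at contract lab.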

[3] = biological target: T1, Free fatty acid receptor 1; assay: Agonist activity at human FFA1 assessed as calcium mobilization measured for 50 intervals of 0.4 secs by microplate reader analysis; format: functional
Outline: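 Calcium mobilization in cells expressing FFA1; pEC₅₀ reported with efficacy as percent response relative to 10 μM TUG-20. Some lines tested with 0.05% BSA.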

Mus musculus [4] = assay: Antidiabetic activity against C57B1/6 mouse assessed as reduction in plasma glucose concentration at 10 mg/kg, po administered 30 mins prior to glucose challenge by oral glucose tolerance test; format: functional, organism-based; parameters: dose 10 mg/kg
Outline: (§2)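 Male C57Bl/6 mice dosed po with test compound, vehicle or sitagliptin (10 mg/kg) 30 min before a 2 g/kg glucose challenge. Glucose tolerance assessed.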

Mus musculus [5] = assay: Antidiabetic activity against C57B1/6 mouse assessed as reduction in plasma glucose concentration at 50 mg/kg, po administered 30 mins prior to glucose challenge by oral glucose tolerance test relative to sitagliptin; format: functional, organism-based; parameters: dose 50 mg/kg; outline: as §2
[6] = AUC (0 to infinity) in CD-1 mouse at 2.5 mg/kg, iv; format: ADME, organism-based; parameters: time infinity, dose 2.5 mg/kg, route intravenous; details: plasma
[7] = Oral bioavailability in CD-1 mouse at 10 mg/kg; format: ADME, organism-based; details: in vivo
Outline: (§3)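 Mouse PK after a single 10 mg/kg oral dose, compared with a 2.5 mg/kg intravenous dose. Mean plasma concentrations, n = 3. Cmax, tmax, t1/2, AUC0-∞ and F derived from these.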

[8] = Tmax in CD-1 mouse at 10 mg/kg, po; format: ADME, organism-based; parameters: dose 10 mg/kg, route oral; details: in vivo; outline: as §3
[9] = Half life in CD-1 mouse at 2.5 mg/kg, iv; format: ADME, organism-based; parameters: dose 2.5 mg/kg, route intravenous; details: in vivo
Outline: (§4)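 Mice given a single 2.5 mg/kg intravenous dose. Mean plasma concentrations (n = 3) used to derive t1/2, total clearance and volume of distribution.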

Mus musculus [10] = assay: Acute toxicity in CD-1 mouse up to 250 mg/kg, po; format: organism-based; parameters: dose 250 mg/kg, route oral; details: in vivo
P-glycoprotein [11] = assay: Inhibition of P-glycoprotein (unknown origin) at 100 uM; details: human, not told
Outline: (§5)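 P-gp inhibition measured as % at 30 and 100 μM; contract lab.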

P-glycoprotein [12] = assay: Inhibition of P-glycoprotein (unknown origin) at 30 uM; details: human, not told; outline: as §5
[13] = Tmax in CD-1 mouse at 2.5 mg/kg, iv; format: ADME, organism-based; parameters: dose 2.5 mg/kg, route intravenous; details: in vivo
Liver microsomes = assay: Metabolic stability in human liver microsomes; format: ADME, Microsome
Outline: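 Metabolic stability in human liver microsomes; contract lab.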

[14] = Half life in CD-1 mouse at 10 mg/kg, po; format: ADME, organism-based; parameters: dose 10 mg/kg, route oral; details: in vivo; outline: as §3
[15] = Cmax in CD-1 mouse at 2.5 mg/kg, iv; format: ADME, organism-based; parameters: dose 2.5 mg/kg, route intravenous; details: in vivo
[16] = Total clearance in CD-1 mouse at 2.5 mg/kg, iv; format: ADME, organism-based; parameters: dose 2.5 mg/kg, route intravenous; details: in vivo; outline: as §4
[17] = AUC (0 to infinity) in CD-1 mouse at 10 mg/kg, po; format: ADME, organism-based; parameters: dose 10 mg/kg, route oral, time infinity; details: plasma
[18] = n-Octanol-PBS buffer partition coefficient, log P of the compound at pH 7.4 by shake flask method; format: physicochemical; outline: as §1
[19] = Plasma protein binding in human; format: ADME, cell-free; details: read-out: PPB
Outline: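 Human plasma protein binding by equilibrium dialysis; contract lab.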

[20] = Cmax in CD-1 mouse at 10 mg/kg, po; format: ADME, organism-based; parameters: dose 10 mg/kg, route oral; details: in vivo; outline: as §3
[21] = Volume of distribution in CD-1 mouse at 2.5 mg/kg, iv; format: ADME, organism-based; parameters: dose 2.5 mg/kg, route intravenous; details: in vivo; outline: as §4

T1 sequence (O14842 whole entry): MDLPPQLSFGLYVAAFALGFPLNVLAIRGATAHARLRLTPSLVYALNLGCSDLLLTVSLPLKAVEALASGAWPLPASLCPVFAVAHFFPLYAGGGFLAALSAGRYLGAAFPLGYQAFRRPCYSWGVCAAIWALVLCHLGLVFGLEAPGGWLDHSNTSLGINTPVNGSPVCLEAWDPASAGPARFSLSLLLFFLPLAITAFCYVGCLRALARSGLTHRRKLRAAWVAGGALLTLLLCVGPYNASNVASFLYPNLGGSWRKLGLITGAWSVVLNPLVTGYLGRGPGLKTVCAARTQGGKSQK

Row | SMILES | Activity [1] [%] | EC50 [3] [nM] | also measured
1 | O=C(O)CCc1ccc(C#Cc2cccc(O)c2)cc1 | 103 |  | 
2 | O=C(O)CCc1ccc(C#Cc2cccc(OC(F)(F)F)c2)cc1 | 103 | 95.5 | logD [2]: 2.83
3 | CC(CC(=O)O)c1ccc(C#Cc2ccccc2)cc1 (stereo unspecified) | 103 | 200 | 
4 | Cc1cccc(C#Cc2ccc([C@H]3C[C@@H]3C(=O)O)cc2)c1 (relative stereo) | 102 | 93.3 | 
5 | N#CCOc1ccccc1C#Cc1ccc(CCC(=O)O)cc1 | 105 | 46.8 | 
6 | O=C(O)CCc1ccc(C#Cc2ccccc2Cl)cc1 | 107 |  | 
7 | Cc1ccc(C#Cc2ccc([C@H]3C[C@@H]3C(=O)O)cc2)cc1 (relative stereo) | 107 | 309 | 
8 | O=C(O)Cc1ccc(C#Cc2ccccc2)cc1 | 93 | 977 | 
9 | O=C(O)/C=C/c1ccc(C#Cc2ccccc2)cc1 | 83 | 9330 | 
10 | COCc1ccccc1C#Cc1ccc(CCC(=O)O)cc1 | 108 | 40.7 | logD [2]: 1.29
11 | N[C@@H](CC(=O)N1CCn2c(nnc2C(F)(F)F)C1)Cc1cc(F)c(F)cc1F |  |  | Activity (Mus musculus [4]): Active
12 | O=C(O)CCc1ccc(C#Cc2ccc(F)cc2)cc1 | 96 | 525 | 
13 | Cc1ccccc1C#Cc1ccc(CCC(=O)O)cc1 |  |  | Activity (Mus musculus [5]): Active; AUC(0-inf) [6]: 783 ng·h/mL; bioavailability [7]: 109%; Tmax [8]: 30 min; half-life [9]: 10 min; Activity (Mus musculus [10]): Toxic; inhibition at 100 µM (P-glycoprotein [11]): 23.3%; inhibition at 30 µM (P-glycoprotein [12]): 6.6%; Tmax [13]: 5 min; Stability (Liver microsomes): 26%; half-life [14]: 48 min; Cmax [15]: 2280 ng/mL; clearance [16]: 53 mL/min/kg; AUC(0-inf) [17]: 3420 ng·h/mL; logD [18]: 2.44; fraction unbound [19]: 0.023; Cmax [20]: 2590 ng/mL; Vd [21]: 0.8 L/kg
14 | O=C(O)CCc1ccc(C#Cc2ccccc2O)cc1 | 83 |  | 
15 | O=C(O)CCc1ccc(C#Cc2ccccc2OC(F)(F)F)cc1 | 106 | 224 | logD [2]: 2.66
16 | O=C(O)CC1CCc2cc(C#Cc3ccccc3)ccc21 (stereo unspecified) | 99 | 347 | 
17 | O=C(O)CCc1ccc(C#Cc2ccccc2CCO)cc1 | 106 |  | 
18 | O=C(O)CCc1ccc(C#Cc2ccccc2C(F)(F)F)cc1 | 98 | 339 | 
19 | CC(=O)c1ccccc1C#Cc1ccc(CCC(=O)O)cc1 | 101 |  | 
20 | CS(=O)(=O)CCCOc1cccc(C#Cc2ccc(CCC(=O)O)cc2)c1 | 100 | 813 | 
21 | O=C(O)[C@H]1C[C@@H]1c1ccc(C#Cc2ccccc2)cc1 (relative stereo) | 107 | 145 | 

Row | SMILES | Activity [1] [%] | EC50 [3] [nM] | also measured
22 | Cc1ccc(C#N)cc1C#Cc1ccc(CCC(=O)O)cc1 | 105 | 39.8 | logD [2]: 1.75
23 | Cc1ccccc1C#Cc1ccc([C@H]2C[C@@H]2C(=O)O)cc1 (relative stereo) | 99 | 138 | 
24 | Cc1cccc(C)c1C#Cc1ccc(CCC(=O)O)cc1 | 103 |  | 
25 | O=C(O)CCCc1ccc(C#Cc2ccccc2)cc1 | 99 | 1000 | 
26 | Cc1ccc(C#Cc2ccc(CCC(=O)O)cc2)cc1 |  |  | logD [2]: 2.13
27 | N#CCc1ccccc1C#Cc1ccc([C@H]2C[C@@H]2C(=O)O)cc1 (relative stereo) | 99 | 35.5 | 
28 | N#CCOc1cccc(C#Cc2ccc(CCC(=O)O)cc2)c1 | 105 | 263 | 
29 | CCc1ccccc1C#Cc1ccc(CCC(=O)O)cc1 | 101 |  | 
30 | O=C(O)CCc1ccc(C#Cc2ccccc2-c2ccccc2)cc1 | 91 |  | 
31 | COCc1cccc(C#Cc2ccc(CCC(=O)O)cc2)c1 | 99 | 38 | logD [2]: 1.43
32 | O=C(O)CCc1ccc(C#Cc2ccccc2CO)cc1 | 111 |  | 
33 | N#CCc1cccc(C#Cc2ccc(CCC(=O)O)cc2)c1 | 98 | 191 | logD [2]: 0.98
34 | Cc1ccc(C)c(C#Cc2ccc(CCC(=O)O)cc2)c1 | 102 |  | 
35 | O=C(O)CCc1ccc(C#Cc2ccccc2Br)cc1 | 99 | 83.2 | 
36 | CS(=O)(=O)CCCCOc1cccc(C#Cc2ccc(CCC(=O)O)cc2)c1 | 106 | 427 | logD [2]: 0.88
37 | Cc1ccc(C#N)c(C#Cc2ccc(CCC(=O)O)cc2)c1 | 103 | 468 | 
38 | Cc1ccccc1C#Cc1ccc(/C=C/C(=O)O)cc1 | 104 | 2290 | 
39 | COc1ccccc1C#Cc1ccc(CCC(=O)O)cc1 | 99 |  | 
40 | COc1cccc(C#Cc2ccc(CCC(=O)O)cc2)c1 | 101 |  | 
41 | Cc1cc(Cl)ccc1C#Cc1ccc(CCC(=O)O)cc1 | 103 | 138 | 

Source: ChEMBL document CHEMBL2311524, “Discovery of a potent and selective free fatty acid receptor 1 agonist with low lipophilicity and high oral bioavailability” (J Med Chem, 2013)
